The values below come from ChEMBL document CHEMBL1144710, “epigenetic multiple ligands: mixed histone/protein methyltransferase, acetyltransferase, and class III deacetylase (sirtuin) inhibitors” (J Med Chem, 2008).

pIC50: −log10 of the molar value. The source made the active and inactive calls.

Assay [1] relates to U-937. The experiment in a line: Induction of apoptosis in human U937 cells at 25 uM after 30 hrs. It counts as functional. The method, boiled down: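 Apoptosis read as caspase 3 activation by FACS, in U937 cells (RPMI, 10% fetal calf serum, 200000 cells/mL) exposed to 25 µM for 30 h.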
Assay [2] has as its system U-937. The assay is described as follows: Inhibition of histone H3R17 methylation in human U937 cells at 50 uM after 24 hrs. Type of assay: functional, cell-based. The essentials: (§1)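 U937 cells treated at 50 µM for 24 h. Histones extracted with Triton buffer, then 0.2 M HCl overnight at 4 °C. 3–10 µg run on 15% SDS-PAGE and immunoblotted with anti-monomethyl-H3K4, monomethyl-H4R3 or dimethyl-H3R17 (1:500, overnight 4 °C), ECL detection. Loading controls: total H4 (H3K4), Ponceau Red (Arg marks).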

Assay [3] has as its target T1, Histone-arginine methyltransferase CARM1 (Homo sapiens) (UniProt Q86X55).
T1 sequence (whole entry): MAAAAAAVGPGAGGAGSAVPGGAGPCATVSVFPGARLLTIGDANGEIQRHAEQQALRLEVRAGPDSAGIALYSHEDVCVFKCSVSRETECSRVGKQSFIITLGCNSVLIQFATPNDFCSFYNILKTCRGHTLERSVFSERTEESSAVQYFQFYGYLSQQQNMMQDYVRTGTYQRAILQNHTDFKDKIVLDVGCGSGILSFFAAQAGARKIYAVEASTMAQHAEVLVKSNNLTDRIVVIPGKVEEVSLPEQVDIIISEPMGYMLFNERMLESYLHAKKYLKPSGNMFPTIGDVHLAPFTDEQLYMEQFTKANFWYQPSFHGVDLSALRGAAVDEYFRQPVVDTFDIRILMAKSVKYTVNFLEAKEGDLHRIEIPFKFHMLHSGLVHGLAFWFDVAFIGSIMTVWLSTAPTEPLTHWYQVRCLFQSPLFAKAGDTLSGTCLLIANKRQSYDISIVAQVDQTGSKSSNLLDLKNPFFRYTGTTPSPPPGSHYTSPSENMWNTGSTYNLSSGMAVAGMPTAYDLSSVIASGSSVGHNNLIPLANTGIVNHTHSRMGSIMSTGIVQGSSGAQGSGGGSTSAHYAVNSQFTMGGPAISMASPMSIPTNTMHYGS
The assay is described as follows: Inhibition of human recombinant CARM1 assessed as poly(A) binding protein 1 methylation at 100 uM. The essentials: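 Recombinant enzymes (0.2 µg) with substrate (0.5 µg: Npl3p for PRMT1, PABP1 for CARM1, histone H3 for SET7), 0.5 µM [3H]AdoMet and 100 µM compound in PBS pH 7.4 with 3.3% v/v DMSO, 90 min at 30 °C. Products separated by 10% SDS-PAGE, transferred to PVDF, detected by fluorography on film overnight.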

For assay [4], the target named is Protein arginine N-methyltransferase 1 (Homo sapiens) (UniProt Q99873). The experiment in a line: Inhibition of human recombinant PRMT1 assessed as histone H4 methylation at 50 uM.
For another assay, the target named is RmtA (Emericella nidulans, UniProt Q5VLE3). The experiment in a line: Inhibition of Aspergillus nidulans RmtA. The essentials: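 Enzyme was GST-RmtA fusion expressed in E. coli BL21 and glutathione-affinity purified (500 ng), preincubated with compound for 15 min at room temperature. Then 20 µg chicken erythrocyte core histones and 0.55 µCi [3H]AdoMet were added, 30 min at 30 °C. Stopped with 25% TCA, filtered, counted by liquid scintillation.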

Assay [5] concerns U-937. The assay is described as follows: Induction of granulocytic differentiation in human U937 cells assessed as CD11c expression at 5 uM after 30 hrs. It counts as functional. The method, boiled down: (§2)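 U937 cells treated for 30 h, then stained with PE-conjugated CD11c (PE mouse IgG1 as control) for 30 min at 4 °C in the dark and resuspended in PBS with PI (0.25 µg/mL). Read-out is percent CD11c-positive/PI-negative cells, with dead PI-positive cells excluded. Coloured compounds limited the top dose to 5 µM or lower.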

In assay [6] the test system is U-937. The assay is described as follows: Inhibition of histone H3K4 methylation in human U937 cells at 50 uM after 24 hrs. It counts as functional, cell-based. The essentials: as §1
The target in assay [7] is T2, NAD-dependent protein deacetylase sirtuin-1 (Homo sapiens) (UniProt Q96EB6).
T2 sequence (whole entry): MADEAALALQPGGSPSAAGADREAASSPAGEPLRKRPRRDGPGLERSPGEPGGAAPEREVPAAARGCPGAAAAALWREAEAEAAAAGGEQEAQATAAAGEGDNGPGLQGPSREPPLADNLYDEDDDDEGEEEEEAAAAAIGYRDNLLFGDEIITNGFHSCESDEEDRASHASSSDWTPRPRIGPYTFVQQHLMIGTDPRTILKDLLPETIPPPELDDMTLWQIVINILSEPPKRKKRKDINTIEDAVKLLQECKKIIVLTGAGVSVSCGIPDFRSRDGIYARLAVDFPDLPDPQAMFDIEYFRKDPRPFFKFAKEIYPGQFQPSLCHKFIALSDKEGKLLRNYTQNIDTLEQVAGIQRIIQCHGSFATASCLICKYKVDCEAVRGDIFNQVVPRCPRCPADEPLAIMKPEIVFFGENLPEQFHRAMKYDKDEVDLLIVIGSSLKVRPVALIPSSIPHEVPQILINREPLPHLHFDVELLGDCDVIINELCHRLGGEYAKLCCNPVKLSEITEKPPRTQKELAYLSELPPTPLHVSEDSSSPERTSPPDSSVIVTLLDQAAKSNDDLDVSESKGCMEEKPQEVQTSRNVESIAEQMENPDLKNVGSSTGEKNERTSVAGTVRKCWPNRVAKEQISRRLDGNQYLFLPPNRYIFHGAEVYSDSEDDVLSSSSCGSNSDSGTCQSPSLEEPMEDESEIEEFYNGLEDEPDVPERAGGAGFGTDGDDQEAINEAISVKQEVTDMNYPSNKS
The assay is described as follows: Inhibition of human SIRT1 at 25 uM. The method, boiled down: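 Fluorescent two-stage assay. SIRT1 (1 U/well) or SIRT2 (5 U/well) with Fluor de Lys-SIRT1/2 substrate, NAD+ and compound at 25 µM, 37 °C for 2 h. Developer II containing nicotinamide then stopped the reaction and generated signal, read at ex 360/em 460 nm.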

Assay [8] deals with U-937. The assay is described as follows: Induction of granulocytic differentiation in human U937 cells assessed as CD11c expression at 0.5 uM after 30 hrs. It counts as functional. The essentials: as §2
Assay [9] deals with U-937. The assay is described as follows: Inhibition of histone H4R3 methylation in human U937 cells at 50 uM after 24 hrs. It counts as functional, cell-based. The method, boiled down:
as §1

Sequence of RmtA (Q5VLE3 whole entry, the tested form may be a part): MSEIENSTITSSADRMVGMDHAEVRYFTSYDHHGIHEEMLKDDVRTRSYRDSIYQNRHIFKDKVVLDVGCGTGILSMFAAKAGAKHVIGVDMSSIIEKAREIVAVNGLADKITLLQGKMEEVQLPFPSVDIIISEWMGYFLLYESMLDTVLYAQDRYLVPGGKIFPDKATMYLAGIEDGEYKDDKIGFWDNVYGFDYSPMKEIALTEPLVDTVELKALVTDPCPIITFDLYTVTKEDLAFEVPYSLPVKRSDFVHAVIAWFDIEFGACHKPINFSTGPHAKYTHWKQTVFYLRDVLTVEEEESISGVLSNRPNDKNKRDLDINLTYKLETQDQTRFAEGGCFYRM
Sequence of Protein arginine N-methyltransferase 1 (Homo sapiens) (Q99873 whole entry, looked up, the tested form may be a part): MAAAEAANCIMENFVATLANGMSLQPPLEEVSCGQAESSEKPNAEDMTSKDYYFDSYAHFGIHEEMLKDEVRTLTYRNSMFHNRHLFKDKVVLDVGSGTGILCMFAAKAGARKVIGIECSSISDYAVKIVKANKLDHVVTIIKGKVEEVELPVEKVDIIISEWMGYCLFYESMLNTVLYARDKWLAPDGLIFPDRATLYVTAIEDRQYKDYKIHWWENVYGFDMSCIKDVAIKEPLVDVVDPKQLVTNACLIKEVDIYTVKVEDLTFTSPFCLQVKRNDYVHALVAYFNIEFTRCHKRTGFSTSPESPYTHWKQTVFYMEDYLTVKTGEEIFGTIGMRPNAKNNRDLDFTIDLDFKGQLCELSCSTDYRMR

In the case of `O=C1/C(=C/c2cc(Br)c(O)c(Br)c2)COC/C1=C\c1cc(Br)c(O)c(Br)c1`, the Activity with U-937 [1] came to 27.9%; in the assay with U-937 [5] it was 96.1%; in the assay on U-937 [8], 59%. The outcome (with U-937 [2]; in assay [3]; in the assay on U-937 [6]; in the assay with U-937 [9]) was Active. For the same molecule, the inhibition (commonly the drop in the measured response relative to a control, in per cent) in [4] was determined as 91%; in assay [7] it was 62%. Moreover, the pIC50 (as a rule, the IC50 on a negative log10 scale, so that one unit is a factor of ten) at RmtA is 4.54.
